The source made the active and inactive calls. The rule behind the calls is not given here.
What was measured:
Canis familiaris [1] = experiment: Antihypertensive activity against angiotensin II-induced pressor response in conscious normotensive Beagle dog assessed as rate of change of mean diastolic blood pressure at 2.13 mg/kg, po after 1 hr; type: functional, Canis lupus familiaris, Artery
Procedure, shortened: (§1)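 Conscious normotensive Beagle dogs, 6–7 per group. Baseline BP and heart rate recorded once stable, then test compound given orally at 2.13 mg/kg. BP and heart rate read 1 h after dosing, then AngII 0.45 µg/kg iv, with waveforms recorded 1 min after injection. Values given as rate of change relative to pre-model baseline (100%), with SEM.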

Canis familiaris [2] = experiment: Antihypertensive activity against angiotensin II-induced pressor response in conscious normotensive Beagle dog assessed as rate of change of mean arterial blood pressure at 2.13 mg/kg, po after 1 hr; type: functional, Canis lupus familiaris, Artery; procedure, shortened: as §1
Canis familiaris [3] = experiment: Antihypertensive activity against angiotensin II-induced pressor response in conscious normotensive Beagle dog assessed as decrease in basal heart rate at 2.13 mg/kg, po after 1 hr; type: functional, organism-based; set-up: dose 2.13 mg/kg; settings: Canis lupus familiaris; procedure, shortened: as §1
Canis familiaris [4] = experiment: Antihypertensive activity against angiotensin II-induced pressor response in conscious normotensive Beagle dog assessed as rate of change of mean systolic blood pressure at 2.13 mg/kg, po after 1 hr; type: functional, Canis lupus familiaris, Artery; procedure, shortened: as §1

CCCc1nc2c(C)cc(-c3nc4ccccc4n3C)cc2n1Cc1ccc(-c2ccccc2C2=NCCN2)cc1
Activity (Canis familiaris [1]): 95.28%
Activity (Canis familiaris [2]): 97.43%
Activity (Canis familiaris [3]): Active
Activity (Canis familiaris [4]): 96.75%

CCCc1nc2c(C)cc(-c3nc4ccccc4n3C)cc2n1Cc1ccc(-c2ccccc2C(=O)O)cc1
Activity (Canis familiaris [1]): 96.15%
Activity (Canis familiaris [2]): 96.13%
Activity (Canis familiaris [4]): 95.78%

CCCc1nc2c(C)cc(-c3nc4ccccc4n3C)cc2n1Cc1ccc(-c2ccccc2-c2ncc(Cl)[nH]2)cc1
Activity (Canis familiaris [1]): 95.28%
Activity (Canis familiaris [2]): 95.43%
Activity (Canis familiaris [3]): Active
Activity (Canis familiaris [4]): 95.75%

CCCc1nc2c(C)cc(-c3nc4ccccc4n3C)cc2n1Cc1ccc(-c2ccccc2-c2ncc[nH]2)cc1
Activity (Canis familiaris [1]): 97.96%
Activity (Canis familiaris [2]): 98.11%
Activity (Canis familiaris [3]): Active
Activity (Canis familiaris [4]): 98.67%

CCCc1nc2c(C)cc(-c3nc4ccccc4n3C)cc2n1Cc1ccc(-c2ccccc2-c2ncn[nH]2)cc1
Activity (Canis familiaris [1]): 103.14%
Activity (Canis familiaris [2]): 103.37%
Activity (Canis familiaris [3]): inactive
Activity (Canis familiaris [4]): 103.8%

Source: ChEMBL document CHEMBL1152172, “Synthesis and biological activities of novel nonpeptide angiotensin II receptor antagonists based on benzimidazole derivatives bearing a heterocyclic ring” (Bioorg Med Chem, 2008)
